Drawing on ChEMBL document CHEMBL1153852, “Steroidal lactones as inhibitors of 17beta-hydroxysteroid dehydrogenase type 5: chemical synthesis, enzyme inhibitory activity, and assessment of estrogenic and androgenic activities” (Eur J Med Chem, 2009), this text covers Activity for 2 compounds.

The target in assay [1] is T1, Glucocorticoid receptor (Rattus norvegicus) (UniProt P06536).
T1 sequence (whole entry): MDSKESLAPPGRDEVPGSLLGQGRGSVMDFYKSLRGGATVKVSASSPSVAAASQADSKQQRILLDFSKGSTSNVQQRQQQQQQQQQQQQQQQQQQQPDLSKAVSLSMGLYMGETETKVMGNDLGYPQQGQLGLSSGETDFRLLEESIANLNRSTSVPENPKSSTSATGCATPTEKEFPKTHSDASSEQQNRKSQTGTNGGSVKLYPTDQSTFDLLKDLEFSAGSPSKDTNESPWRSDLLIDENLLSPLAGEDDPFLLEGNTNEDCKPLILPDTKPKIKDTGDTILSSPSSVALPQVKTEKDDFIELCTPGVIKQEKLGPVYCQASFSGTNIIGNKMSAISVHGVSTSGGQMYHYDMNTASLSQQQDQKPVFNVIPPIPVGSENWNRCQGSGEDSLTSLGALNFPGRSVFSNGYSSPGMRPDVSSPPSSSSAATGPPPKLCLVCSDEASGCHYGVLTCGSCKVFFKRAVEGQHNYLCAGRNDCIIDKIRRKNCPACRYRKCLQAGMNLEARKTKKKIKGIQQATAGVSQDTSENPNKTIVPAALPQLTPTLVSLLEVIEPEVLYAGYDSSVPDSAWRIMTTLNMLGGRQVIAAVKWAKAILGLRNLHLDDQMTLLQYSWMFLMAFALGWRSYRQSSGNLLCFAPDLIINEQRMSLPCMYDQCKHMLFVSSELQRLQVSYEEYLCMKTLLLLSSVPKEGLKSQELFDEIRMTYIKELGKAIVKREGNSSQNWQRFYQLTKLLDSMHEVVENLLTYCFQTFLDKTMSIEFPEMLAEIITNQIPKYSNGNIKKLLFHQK
The assay can be described thus: Binding affinity to rat liver glucocorticoid receptor at 1 uM. Summed up: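 Rat liver glucocorticoid receptor competitive binding, reported as % binding. Bound and free steroid are separated by dextran-coated charcoal adsorption instead of protamine sulfate precipitation.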

The target in assay [2] is T2, Androgen receptor (Rattus norvegicus) (UniProt P15207).
T2 sequence (whole entry): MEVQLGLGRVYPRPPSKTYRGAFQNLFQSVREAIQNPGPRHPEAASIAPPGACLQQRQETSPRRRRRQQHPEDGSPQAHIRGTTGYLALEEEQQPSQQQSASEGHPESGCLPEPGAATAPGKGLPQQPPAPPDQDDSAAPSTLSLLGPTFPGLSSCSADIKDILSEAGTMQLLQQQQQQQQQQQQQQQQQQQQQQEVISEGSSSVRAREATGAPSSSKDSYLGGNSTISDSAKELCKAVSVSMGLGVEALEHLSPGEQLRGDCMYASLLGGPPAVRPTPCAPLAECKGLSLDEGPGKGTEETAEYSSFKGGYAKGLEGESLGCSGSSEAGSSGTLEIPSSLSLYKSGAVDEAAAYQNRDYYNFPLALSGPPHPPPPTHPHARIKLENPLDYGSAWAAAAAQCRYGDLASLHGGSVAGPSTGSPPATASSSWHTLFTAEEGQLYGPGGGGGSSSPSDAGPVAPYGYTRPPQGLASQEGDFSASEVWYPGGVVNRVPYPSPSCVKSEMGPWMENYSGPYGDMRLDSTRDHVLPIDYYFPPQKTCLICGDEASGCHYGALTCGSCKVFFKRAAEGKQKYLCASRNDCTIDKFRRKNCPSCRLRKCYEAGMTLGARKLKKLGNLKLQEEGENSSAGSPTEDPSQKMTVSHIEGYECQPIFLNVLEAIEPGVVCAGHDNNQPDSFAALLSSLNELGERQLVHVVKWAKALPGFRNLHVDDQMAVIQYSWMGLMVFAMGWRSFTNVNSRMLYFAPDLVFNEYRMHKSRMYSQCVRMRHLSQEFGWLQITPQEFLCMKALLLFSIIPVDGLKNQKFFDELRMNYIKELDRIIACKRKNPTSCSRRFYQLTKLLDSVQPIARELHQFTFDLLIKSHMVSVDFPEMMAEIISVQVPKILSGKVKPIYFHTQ
The assay can be described thus: Binding affinity to rat ventral prostate androgen receptor at 10 uM. The assay is classed as tissue-based. The note with it: Prostate gland.

Assay [3] addresses T3, Estrogen receptor (Rattus norvegicus) (UniProt P06211).
T3 sequence (whole entry): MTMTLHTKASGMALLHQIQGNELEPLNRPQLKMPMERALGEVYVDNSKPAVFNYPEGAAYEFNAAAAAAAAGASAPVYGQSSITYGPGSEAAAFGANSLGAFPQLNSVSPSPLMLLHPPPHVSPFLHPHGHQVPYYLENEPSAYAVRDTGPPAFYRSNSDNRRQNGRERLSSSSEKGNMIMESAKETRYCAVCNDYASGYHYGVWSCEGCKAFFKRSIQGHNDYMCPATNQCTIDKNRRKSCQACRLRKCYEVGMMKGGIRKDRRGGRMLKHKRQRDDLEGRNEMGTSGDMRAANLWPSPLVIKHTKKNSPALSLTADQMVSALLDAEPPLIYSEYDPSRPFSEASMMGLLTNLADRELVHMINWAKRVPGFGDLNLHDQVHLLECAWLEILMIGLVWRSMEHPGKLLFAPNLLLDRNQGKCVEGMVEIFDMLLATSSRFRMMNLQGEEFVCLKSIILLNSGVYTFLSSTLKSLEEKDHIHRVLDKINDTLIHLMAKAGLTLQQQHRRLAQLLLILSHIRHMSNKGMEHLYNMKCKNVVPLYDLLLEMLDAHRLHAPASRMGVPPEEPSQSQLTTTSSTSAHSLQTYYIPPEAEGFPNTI
The assay is described as follows: Binding affinity to rat uterus estrogen receptor at 10 uM.

Each structure is given as a SMILES string.

In assay [1], `CC1(C)CC[C@@]2(CC[C@H]3[C@@H]4CCc5ccccc5[C@H]4CC[C@@]32C)OC1=O` yielded an Activity of 0%. On to `CC1(C)CC[C@@]2(CC[C@H]3[C@@H]4CCc5cc(O)ccc5[C@H]4CC[C@@]32C)OC1=O`, for which the results for the Activity in assay [2] and in assay [3] were 6% and 80%, respectively.
